PABP FP inh: PABP-poly(A) binding inhibition; PABP-poly(A) RNA binding, fluorescence polarization; inhibition, % at 35 µM; actives 1% (n = 290,000);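 note: calls also rest on retests at 20 µM and on dose response follow-up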
ZTA counter: blocks Epstein-Barr virus ZTA, an EBNA-1 counter-screen | ZTA-DNA binding, fluorescence polarization | actives 0.15% (n = 320,000) | P03206 | inhibition, % at 11 µM; in the data active = inhibition above about 33%
Target sequence (P03206 whole entry, looked up): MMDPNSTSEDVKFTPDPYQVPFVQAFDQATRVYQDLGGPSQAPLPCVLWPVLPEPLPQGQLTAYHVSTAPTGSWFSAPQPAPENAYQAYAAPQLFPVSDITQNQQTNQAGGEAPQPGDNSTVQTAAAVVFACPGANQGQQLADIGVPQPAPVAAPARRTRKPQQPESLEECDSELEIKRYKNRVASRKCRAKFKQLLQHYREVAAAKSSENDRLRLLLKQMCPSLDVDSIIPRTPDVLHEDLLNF
EBNA-1 inhibitor: blocks EBNA-1 binding to DNA. EBNA-1 DNA binding, fluorescence polarization. inhibition, % at 14.8 µM. actives 0.34% (n = 300,000); in the data active = inhibition above about 28%
eIF4H inh: inhibitors of RNA binding by human eIF4H; Q15056; eIF4H fluorescence polarization binding assay; inhibition, % at 35 µM; actives 0.94% (n = 290,000); AID 2012;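 note: calls also rest on retests at 20 µM and on dose response follow-up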
HCV NS3 hel inh: inhibitors of Hepatitis C virus NS3 helicase. actives 0.56% (n = 290,000). AID 1800. NS3 helicase DNA unwinding, Cy5 molecular beacon fluorescence. inhibition, % at 10.9 µM;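 active = inhibition above the mean of all tested compounds plus 3 SD, set per campaign, cut at about 35% in these data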;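 note: 0% = DMSO wells and 100% = thioflavine S control wells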
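test system = hepatitis C virus NS3 helicase domain fragment enzyme | reagent = annealed dual-labelled DNA beacon duplex, ATP-started | times = 1 h at 25 °C | detection = Cy5 fluorescence, 0 and 60 min reads | read-out basis = percent inhibition from t60/t0 fluorescence ratio | control set = DMSO and thioflavine S | replication = one well per compound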
PABP1 MLLE inh: inhibitors of microRNA-mediated deadenylation, human PABP1 MLLE binding | inhibition, % at 20 µM | AID 588489 | GST-MLLE / FITC-PAM2 fluorescence polarization | actives 0.36% (n = 360,000) | P11940; in the data active = inhibition above about 35%, passing the limit was not always enough;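 note: plate controls were DMSO wells with GST-MLLE for no effect and wells lacking GST-MLLE protein for full effect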
* marks the source's active call; other numbers are inactive results; i = inactive; ? = inconclusive; / = no result given; + = active, no number; ! = repeats disagree. The list is not random: actives were taken first. Their share in the collection is about 2.1%. Unless noted, the rule behind the calls is not given here.

SMILES	PABP FP inh	ZTA counter	EBNA-1 inhibitor	eIF4H inh	HCV NS3 hel inh	PABP1 MLLE inh
COC(=O)C(=C/C=C/c1cccnc1)C(=O)OC	0	-5	0	-7	14	-2
COc1ccc(C(=O)N(CN2CCCC2=O)c2cc(C)on2)cc1OC	-1	-7	4	-2	1	-6
COc1ccc(CCn2c(=N)c(C(=O)NCc3ccco3)cc3c(=O)n4ccccc4nc32)cc1OC	/	/	/	/	/	-2
Cc1cccc(C)c1OCc1cc(C(=O)NCc2ccc(Cl)s2)no1	-14	-6	0	-3	4	0
CCOCCCn1c(=N)c(C(N)=S)cc2c(=O)n3cccc(C)c3nc21	78*	1	-9	87*	9	15
Cn1nnc(NC(=S)NC(=O)c2cccc3c(Br)cccc23)n1	-4	5	11	-13	-1	40*
Cc1ccc(N2CC(C(=O)Nc3ccc4c(c3)OCO4)CC2=O)cc1C (stereo not given)	4	-6	-7	-5	26	1
Cc1oc(CN2CCOCC2)cc1C(=O)O	-7	-2	-4	-18	-7	5
Cc1ccc(NC(=O)CN2C(=O)S/C(=C\c3ccc(-c4cccc(C(=O)O)c4C)o3)C2=O)cc1	52*	-5	3	74*	22	/
Cc1ncc(C[n+]2csc(CCOC(=O)CC3C4CC5CC(C4)CC3C5)c2C)c(N)n1 (stereo not given)	51*	4	-12	28	-26	15
C[C@H]1CN([C@@H](C)CO)C(=O)c2cc(-c3cccc(F)c3)cnc2O[C@H]1CN(C)C(=O)c1cnccn1	/	/	/	/	/	-15
CN1/C(=C\C(=O)COC(=O)c2ccco2)C(C)(C)c2ccccc21	-8	-10	2	14	11	-7
O=C(COc1ccc(-n2cnnn2)cc1)Nc1cccc(Cl)c1Cl	5	2	-2	65*	17	-8
Cc1ccc(NC(=O)CSC2=NCCN2)cc1	-10	5	-1	-7	2	39*
Cc1ccc(CN2C(=O)N/C(=C\c3ccc(-c4ccc(C(=O)O)cc4C)o3)C2=O)cc1	73*	0	8	87*	5	3
COc1ccccc1NC(=S)NC(=O)/C=C/c1ccco1	5.9*	4	-7	77	11	-1
Cc1cccc(/N=C/c2c(O)cc(C)oc2=O)n1	107*	-4	-1	78*	3	-12
COc1ccc(NC(=O)Cc2coc3cc(C)c(C(C)C)cc23)cc1S(=O)(=O)N1CCOCC1	-8	1	0	3	-1	-107
N#C/C(=C\c1cc(O)c(O)c(O)c1)C(N)=O	30*	9	0	54*	9	-12
CC(C)CNC(=O)NC(=O)COC(=O)Cn1cnc2ccccc2c1=O	1	11	4	-6	5	-17
Cc1ccc(OC(=O)COc2ccccc2)c(-n2nc3ccccc3n2)c1	-5	-1	6	-5	-1	-5
CCOc1cccc(=O)c2c(C)n(C)c(C)c12	69*	0	-15	60*	11	23
Cc1ccccc1N(C)S(=O)(=O)c1ccc2[nH]cc(C(=O)NCC3CCCO3)c(=O)c2c1 (stereo not given)	11	0	-2	-2	2	4
CCOc1ccccc1CNC(=O)c1cc2occc2n1C	83*	9	-6	?	26	2
Oc1cccc2cnccc12	3	-12	6	3	9	-11
SMILES	PABP FP inh	ZTA counter	EBNA-1 inhibitor	eIF4H inh	HCV NS3 hel inh	PABP1 MLLE inh
COc1ccccc1C(=O)N(Cc1sccc1C)C1CCS(=O)(=O)C1 (stereo not given)	2	4	-5	3	9	-7
COc1ccc(OCCn2cc(/C=C(\C#N)C(=O)NCc3ccco3)c3ccccc32)cc1	-2	17	25	2	4	-1
Cc1nc([N+](=O)[O-])cn1-c1ccc(N)cc1	-8	-9	-21	-10	3	-48
Cc1ccn2cc(CCNS(=O)(=O)c3ccc4c(c3)CCCC4)nc2c1	2	-3	-1	-8	-7	5
COc1ccc(Cn2c(N)c(C#N)c3nc4ccccc4nc32)cc1	2	1	1	-11	3	-10
O=[N+]([O-])c1ccc(N2CCCC2)cc1N1CCCC1	-2	12	6	-13	-9	3
Cn1c(SCC(=O)Nc2ccc(NC(=O)c3ccccc3)cc2)nnc1-c1ccncc1	0	6	12	-4	-13	6
O=C(O)CCCn1nc(C(F)(F)F)c2c1CCCCC2	2	4	-10	-10	1	3
C=CCOc1ccccc1/C=c1\sc2nc(=O)c(C)nn2c1=O	-3	-2	-2	69*	17	16
NC(N)=NS(=O)(=O)c1ccc(NC(=S)NC(=O)/C=C/c2ccco2)cc1	+	-14	-4	88	12	2
Cc1nn(Cc2ccccc2Cl)c(Cl)c1/C=C/C(=O)OCC(=O)NC1CCS(=O)(=O)C1 (stereo not given)	4	1	-2	-5	3	-10
CCN(CC)S(=O)(=O)c1ccc(N2CCOCC2)c(NS(=O)(=O)c2ccc(OC)cc2)c1	1	-12	1	-3	-2	11
CCN(CC)C(=S)Nc1ccc(OC)cc1	69*	13	0	+	-2	-31
CCN(CC)C(=O)N1CCN(c2c([N+](=O)[O-])c(=O)oc3ccccc23)CC1	/	4	/	/	/	15
CC(=O)Nc1cc2c(nc1C)nc(C)n2Cc1ccc(Br)cc1	9	14	3	2	3	-3
Fc1c(F)c(F)c(N=Cc2ccc3ncccc3c2)c(F)c1F	88*	-20	1	0.6*	2	3
CCN(CC)c1ccc(/C=N/N2C(=O)c3ccccc3C2=O)c(O)c1	11	-1	2	2	3	-3
Cc1cccc2cc(CN(CC3CCCO3)C(=S)Nc3ccccc3)c(=O)[nH]c12 (stereo not given)	-11	-2	13	-3	1	-110
O=C(NC(=S)N1CCCc2ccccc21)c1ccc(Br)cc1	-2	-13	4	28	-2	47*
COc1ccc(NC(=O)c2ccc(NCCN3C(=O)CCC3=O)c([N+](=O)[O-])c2)cc1	3.6*	1	-17	?	-5	-9
C=CCn1c(O)c(CN2CCN(Cc3ccccc3)CC2)c(C)c(C#N)c1=O	120	-10	-2	126*	0	64
C#CCOCCOCCOCCNc1nc(N2CCN(C(=O)[C@H](Cc3cc4ccccc4[nH]3)n3cc([C@@H](N)C(C)CC)nn3)CC2)nc(N2CCN(C(=O)[C@H](Cc3cc4ccccc4[nH]3)n3cc([C@@H](N)Cc4ccc(O)cc4)nn3)CC2)n1 (stereo not given in full)	-40	55*	46*	5	-43	/
COc1cc(C(=O)OCc2csc(CC(=O)Nc3cc(C)ccc3C)n2)ccc1OC(F)F	/	/	/	/	/	-7

Bioassay records as filed in PubChem BioAssay.
